# Test results from ChEMBL document CHEMBL4406852, “Combating fluconazole-resistant fungi with novel β-azole-phenylacetone derivatives” (Eur J Med Chem, 2019).
# Tests used:
# Type in all cases: functional
# [1] = test system: Nakaseomyces glabratus; assay: Antifungal activity against Candida glabrata assessed as reduction in fungal growth incubated for 24 hrs by serial dilution method
# Outline: (§1)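 MIC by CLSI broth microdilution in RPMI 1640 buffered to pH 7.0 with MOPS. Compounds dissolved in DMSO and serially diluted to final 0.03–16 or 0.125–64 µg/mL. Inoculum 1–5 × 10^3 CFU/mL. Incubation 35 °C, 24 h. Drug-free growth and fungus-free blank controls. MIC is the lowest concentration preventing visible growth.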
# [2] = test system: Candida albicans; assay: Antifungal activity against fluconazole-resistant Candida albicans 901 assessed as reduction in fungal growth incubated for 24 hrs by serial dilution method; settings: Candida albicans, 901, 24 h
# Outline: (§2)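 Fluconazole-resistant C. albicans clinical isolates (17# and CaR from AIDS patients; 632, 901, 904 from clinic) tested by CLSI broth dilution MIC in RPMI 1640 buffered to pH 7.0 with MOPS. Compounds dissolved in DMSO, serially diluted to final 0.03–16 or 0.125–64 μg/mL; inoculum 1–5 × 10^3 CFU/mL; 35 °C, 24 h. MIC = lowest concentration inhibiting visible growth; fluconazole and itraconazole as controls.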
# [3] = test system: Candida albicans; assay: Antifungal activity against Candida albicans SC5314 assessed as reduction in fungal growth incubated for 24 hrs by serial dilution method; settings: SC5314, 24 h; outline: as §1
# [4] = test system: Candida albicans; assay: Antifungal activity against fluconazole-resistant Candida albicans 17 assessed as reduction in fungal growth incubated for 24 hrs by serial dilution method; settings: Candida albicans, 17, 24 h; outline: as §2
# [5] = test system: Candida albicans; assay: Antifungal activity against Candida albicans GIM 2.194 assessed as reduction in fungal growth incubated for 24 hrs by serial dilution method; settings: GIM 2.194, 24 h; outline: as §1
# [6] = test system: Candida albicans; assay: Antifungal activity against fluconazole-resistant Candida albicans 904 assessed as reduction in fungal growth incubated for 24 hrs by serial dilution method; settings: Candida albicans, 904, 24 h; outline: as §2
# [7] = test system: Candida tropicalis; assay: Antifungal activity against Candida tropicalis GIM 2.183 assessed as reduction in fungal growth incubated for 24 hrs by serial dilution method; settings: GIM 2.183, 24 h; outline: as §1
# [8] = test system: Candida parapsilosis; assay: Antifungal activity against Candida parapsilosis GIM 2.190 assessed as reduction in fungal growth incubated for 24 hrs by serial dilution method; settings: Lodderomyces parapsilosis, GIM 2.190, 24 h; outline: as §1
# [9] = test system: Candida albicans; assay: Antifungal activity against fluconazole-resistant Candida albicans 632 assessed as reduction in fungal growth incubated for 24 hrs by serial dilution method; settings: Candida albicans, 632, 24 h; outline: as §2
# [10] = test system: Candida albicans; assay: Antifungal activity against fluconazole-resistant Candida albicans CaR assessed as reduction in fungal growth incubated for 24 hrs by serial dilution method; outline: as §2
Structure (SMILES),MIC [1] [µg/mL],MIC [2] [µg/mL],MIC [3] [µg/mL],MIC [4] [µg/mL],MIC [5] [µg/mL],MIC [6] [µg/mL],MIC [7] [µg/mL],MIC [8] [µg/mL],MIC [9] [µg/mL],MIC [10] [µg/mL]
O=C(NC(Cn1ccnc1)C(=O)c1ccc(Cl)cc1)c1ccc(-c2ccccc2)cc1F (stereo not drawn),0.25,> 64,0.06,> 64,0.5,32,0.06,0.125,> 64,> 64
Cc1cc(-c2ccccc2)ccc1C(=O)NC(Cn1ccnc1)C(=O)c1ccccc1 (stereo not drawn),> 64,–,> 16,–,> 16,–,> 16,> 64,–,–
CCC(C)n1ncn(-c2ccc(N3CCN(c4ccc(OCC5COC(Cn6cncn6)(c6ccc(Cl)cc6Cl)O5)cc4)CC3)cc2)c1=O (stereo not drawn) [ITRACONAZOLE],0.125,> 64,0.03,0.25,0.03,> 64,0.03,0.125,> 64,0.25
O=C(NC(Cn1ccnc1)C(=O)c1ccccc1)c1ccc(-c2ccccc2)c(Cl)c1 (stereo not drawn),> 64,–,> 16,–,> 16,–,> 16,> 64,–,–
Cc1ccccc1-c1ccc(C(=O)NC(Cn2ccnc2)C(=O)c2ccccc2)cc1 (stereo not drawn),> 64,–,> 16,–,> 16,–,> 16,> 64,–,–
O=C(NC(Cn1ccnc1)C(=O)c1ccccc1)c1ccc(-c2ccccc2)cc1F (stereo not drawn),0.5,> 64,0.125,2,0.25,8,0.06,0.125,32,4
Cc1ccc(-c2ccc(C(=O)NC(Cn3ccnc3)C(=O)c3ccccc3)cc2)cc1 (stereo not drawn),> 64,–,2,–,> 16,–,> 16,> 64,–,–
O=C(NC(Cn1ccnc1)C(=O)c1ccccc1)c1ccc(-c2ccccc2)cc1 (stereo not drawn),0.25,0.5,0.06,> 64,0.125,1,0.06,0.125,2,> 64
O=C(NC(Cn1ccnc1)C(=O)c1cccc(F)c1)c1ccc(-c2ccccc2)c(F)c1 (stereo not drawn),2,0.25,0.125,> 64,0.25,0.5,1,1,1,> 64
O=C(NC(Cn1ccnc1)C(=O)c1ccc(Cl)cc1)c1ccc(-c2ccccc2)cc1 (stereo not drawn),0.5,2,0.06,> 64,0.125,2,0.06,0.25,4,> 64
O=C(NC(Cn1ccnc1)C(=O)c1ccccc1)c1ccc(-c2ccc(F)cc2)cc1 (stereo not drawn),> 64,–,4,–,> 16,–,8,> 64,–,–
O=C(NC(Cn1ccnc1)C(=O)c1ccc(Cl)cc1)c1ccc(-c2ccccc2)c(F)c1 (stereo not drawn),0.5,> 64,0.06,> 64,0.5,> 64,0.06,1,> 64,> 64
Cc1cccc(-c2ccc(C(=O)NC(Cn3ccnc3)C(=O)c3ccccc3)cc2)c1 (stereo not drawn),> 64,–,> 16,–,> 16,–,> 16,> 64,–,–
O=C(NC(Cn1ccnc1)C(=O)c1cccc(F)c1)c1ccc(-c2ccccc2)cc1 (stereo not drawn),1,0.25,0.06,> 64,0.125,0.5,0.25,0.5,1,> 64
O=C(NC(Cn1ccnc1)C(=O)c1cccc(Cl)c1)c1ccc(-c2ccccc2)cc1F (stereo not drawn),0.25,> 64,0.06,> 64,0.125,> 64,0.03,0.125,> 64,> 64
O=C(NC(Cn1ccnc1)C(=O)c1cccc(Cl)c1)c1ccc(-c2ccccc2)c(F)c1 (stereo not drawn),0.25,4,0.06,> 64,0.125,4,0.125,0.5,4,> 64
O=C(NC(Cn1cncn1)C(=O)c1ccccc1)c1ccc(-c2ccccc2)cc1 (stereo not drawn),–,–,0.25,–,2,–,1,–,–,–
O=C(NC(Cn1ccnc1)C(=O)c1ccccc1F)c1ccc(-c2ccccc2)c(F)c1 (stereo not drawn),> 64,0.25,0.5,> 64,0.5,0.25,4,2,1,> 64
O=C(NC(Cn1ccnc1)C(=O)c1ccccc1)c1ccc(-c2ccccc2F)cc1 (stereo not drawn),1,–,0.5,–,1,–,0.25,2,–,–
O=C(NC(Cn1ccnc1)C(=O)c1ccccc1)c1ccc(-c2ccccc2)c(F)c1 (stereo not drawn),0.25,0.25,0.06,> 64,0.125,2,0.06,0.125,2,> 64
O=C(NC(Cn1ccnc1)C(=O)c1ccccc1)c1ccc(-c2ccc(Cl)cc2)cc1 (stereo not drawn),> 64,–,0.5,–,> 16,–,> 16,> 64,–,–
O=C(NC(Cn1ccnc1)C(=O)c1ccccc1)c1ccc(-c2ccccc2Cl)cc1 (stereo not drawn),4,–,2,–,> 16,–,> 16,> 64,–,–
O=C(NC(Cn1ccnc1)C(=O)c1ccc(F)cc1)c1ccc(-c2ccccc2)c(F)c1 (stereo not drawn),0.5,> 64,0.06,> 64,0.25,4,0.25,0.25,4,> 64
O=C(NC(Cn1ccnc1)C(=O)c1cccc(F)c1)c1ccc(-c2ccccc2)cc1F (stereo not drawn),2,2,0.125,4,0.5,32,0.5,0.5,> 64,2
O=C(NC(Cn1ccnc1)C(=O)c1ccccc1)c1ccc(-c2cccc(F)c2)cc1 (stereo not drawn),> 64,–,0.25,–,0.5,–,0.125,1,–,–
O=C(NC(Cn1ccnc1)C(=O)c1ccccc1)c1ccc(-c2ccccc2)cc1Cl (stereo not drawn),> 64,–,8,–,> 16,–,> 16,> 64,–,–
Cc1ccc(C(=O)C(Cn2ccnc2)NC(=O)c2ccc(-c3ccccc3)cc2)cc1 (stereo not drawn),0.25,16,0.06,> 64,0.125,32,0.03,0.5,> 64,> 64
Cc1cc(C(=O)NC(Cn2ccnc2)C(=O)c2ccccc2)ccc1-c1ccccc1 (stereo not drawn),> 64,–,> 16,–,> 16,–,> 16,> 64,–,–
O=C(NC(Cn1ccnc1)C(=O)c1ccccc1F)c1ccc(-c2ccccc2)cc1F (stereo not drawn),> 64,> 64,0.5,8,1,2,1,1,8,4
O=C(NC(Cn1ccnc1)C(=O)c1ccc(F)cc1)c1ccc(-c2ccccc2)cc1 (stereo not drawn),0.5,1,0.06,> 64,0.25,2,0.25,0.25,2,> 64
